Laboratory results from ChEMBL document CHEMBL1122279, “Importance of C-6 chirality in conferring irreversible opioid antagonism to naltrexone-derived affinity labels” (J Med Chem, 1983).

What was measured:
Cavia porcellus [1] = species on record: Cavia porcellus; assay: Irreversible antagonism to ethylketazocine (EK) was evaluated after 30 min incubation of GPI with the compound at 20 nM conc.; assay type: functional
How it was run: (§1)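 Guinea pig ileal longitudinal muscle was incubated with compound at the stated concentrations for 30 min, then washed 20 times. […] Result is the agonist IC50 after treatment divided by the control agonist IC50 in the same preparation.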

Cavia porcellus [2] = species on record: Cavia porcellus; assay: Irreversible antagonism to ethylketazocine (EK) was evaluated after 30 min incubation of GPI with the compound at 500 nM conc.; assay type: functional; how it was run: as §1
Cavia porcellus [3] = species on record: Cavia porcellus; assay: Irreversible antagonism to morphine was evaluated after 30 min incubation of GPI with the compound at 200 nM conc.; assay type: functional; how it was run: as §1
Cavia porcellus [4] = species on record: Cavia porcellus; assay: Irreversible antagonism to morphine was evaluated after 30 min incubation of GPI with the compound at 20 nM conc.; assay type: functional; how it was run: as §1
Cavia porcellus [5] = species on record: Cavia porcellus; assay: Irreversible antagonism to morphine was evaluated after 30 min incubation of GPI with the compound at 500 nM conc.; assay type: functional; how it was run: as §1
Cavia porcellus [6] = species on record: Cavia porcellus; assay: Irreversible antagonism to nalorphine was evaluated after 30 min incubation of GPI with the compound at 200 nM conc.; assay type: functional; how it was run: as §1
Cavia porcellus [7] = species on record: Cavia porcellus; assay: Agonistic potency on the guinea pig ileal longitudinal muscle (GPI) relative to morphine.; assay type: functional, Muscle tissue
How it was run: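 Isolated guinea pig ileal longitudinal muscle was prepared by the Rang method. […] Only inhibition of contraction greater than 80% was counted.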

Mus musculus [8] = species on record: Mus musculus; assay: Antagonist potency relative to DADLE at 20 nM concentration; assay type: functional
How it was run: (§2)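 Mouse vas deferens (Henderson method) was pretreated with compound for 30 min, then washed 20 times. […] Result is the agonist IC50 after treatment divided by the control IC50 in the same tissue. Where the agonist fell short of a full (>70%) response, an IC30 ratio was estimated from the plotted curves.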

Mus musculus [9] = species on record: Mus musculus; assay: Antagonist potency relative to DADLE at 200 nM concentration; assay type: functional; how it was run: as §2
Mus musculus [10] = species on record: Mus musculus; assay: Antagonist potency relative to morphine at 20 nM concentration; assay type: functional; how it was run: as §2
Mus musculus [11] = species on record: Mus musculus; assay: Antagonist potency relative to morphine at 200 nM concentration; assay type: functional; how it was run: as §2
Mus musculus [12] = species on record: Mus musculus; assay: (§3) Agonist activity measured on mouse vas deferens (MVD); assay type: functional
Mus musculus [13] = species on record: Mus musculus; assay: Percent of maximum inhibition of contraction of mouse vas deferens (MVD); assay type: functional
Cavia porcellus [14] = species on record: Cavia porcellus; assay: Irreversible antagonism to nalorphine was evaluated after 30 min incubation of GPI with the compound at 20 nM conc.; assay type: functional; how it was run: as §1
Cavia porcellus [15] = species on record: Cavia porcellus; assay: Irreversible antagonism to ethylketazocine (EK) was evaluated after 30 min incubation of GPI with the compound at 1000 nM conc.; assay type: functional; how it was run: as §1
Cavia porcellus [16] = species on record: Cavia porcellus; assay: Irreversible antagonism to ethylketazocine (EK) was evaluated after 30 min incubation of GPI with the compound at 200 nM conc.; assay type: functional; how it was run: as §1
Cavia porcellus [17] = species on record: Cavia porcellus; assay: Irreversible antagonism to morphine was evaluated after 30 min incubation of GPI with the compound at 1000 nM conc.; assay type: functional; how it was run: as §1
Mus musculus [18] = species on record: Mus musculus; assay: Antagonist potency relative to DADLE at 100 nM concentration; assay type: functional; how it was run: as §2
Mus musculus [19] = species on record: Mus musculus; assay: Antagonist potency relative to morphine at 100 nM concentration; assay type: functional; how it was run: as §2
Mus musculus [20] = species on record: Mus musculus; assay: Irreversible antagonistic potency in mouse vas deferens (MVD); assay type: functional
How it was run: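 Mouse vas deferens (Henderson method) was pretreated with compound for 30 min, then washed 20 times. Where the agonist fell short of a full (>70%) response, an IC30 ratio was estimated from the plotted curves.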

Cavia porcellus [21] = species on record: Cavia porcellus; assay: Agonistic activity on the guinea pig ileal longitudinal muscle (GPI) relative to morphine at a dose of 1 uM; assay type: functional, Muscle tissue
Mus musculus [22] = species on record: Mus musculus; assay: as §3; assay type: functional, organism-based
Cavia porcellus [23] = species on record: Cavia porcellus; assay: Irreversible antagonistic potency in guinea pig ileal longitudinal muscle (GPI); assay type: functional; details: Muscle tissue

Oc1ccc2c3c1O[C@H]1[C@@H](N=C=S)CC[C@@]4(O)C(C2)N(CC2CC2)CCC314 (stereo partly specified)
IC50 ratio (Cavia porcellus [1]): 0.8
IC50 ratio (Cavia porcellus [2]): 1.4
IC50 ratio (Cavia porcellus [3]): 2.4
IC50 ratio (Cavia porcellus [4]): 2.1
IC50 ratio (Cavia porcellus [5]): 2.3
IC50 ratio (Cavia porcellus [6]): 1.2
IC50 ratio (Cavia porcellus [7]): 9.6
IC50 ratio (Mus musculus [8]): 1.2
IC50 ratio (Mus musculus [9]): 6.6
IC50 ratio (Mus musculus [10]): 3.1
IC50 ratio (Mus musculus [11]): 10.7
IC30 (Mus musculus [12]): 100 nM
max inhibition (Mus musculus [13]): 45%

CCC(=O)N[C@H]1CCC2(O)C3Cc4ccc(O)c5c4C2(CCN3CC2CC2)[C@H]1O5 (stereo partly specified)
IC50 ratio (Cavia porcellus [3]): 1
IC50 ratio (Cavia porcellus [4]): 1.1
IC50 ratio (Cavia porcellus [6]): 0.9
IC50 ratio (Cavia porcellus [14]): 0.7
IC50 ratio (Cavia porcellus [7]): 2.9

COC(=O)/C=C/C(=O)N[C@@H]1CC[C@@]2(O)[C@H]3Cc4ccc(O)c5c4[C@@]2(CCN3CC2CC2)[C@H]1O5
IC50 ratio (Cavia porcellus [15]): 1.3
IC50 ratio (Cavia porcellus [16]): 1.2
IC50 ratio (Cavia porcellus [1]): 1
IC50 ratio (Cavia porcellus [17]): 18.8
IC50 ratio (Cavia porcellus [4]): 6
IC50 ratio (Cavia porcellus [7]): 5
IC50 ratio (Mus musculus [18]): 1.8
IC50 ratio (Mus musculus [9]): 1.1
IC50 ratio (Mus musculus [19]): 3.9
IC50 ratio (Mus musculus [11]): 10.6

CC(C)C[C@@H](NC(=O)[C@H](Cc1ccccc1)NC(=O)CNC(=O)[C@@H](C)NC(=O)[C@@H](N)Cc1ccc(O)cc1)C(=O)O [DADLE]
IC50 (Mus musculus [20]): 0.357 nM

Oc1ccc2c3c1O[C@H]1[C@H](N=C=S)CC[C@@]4(O)C(C2)N(CC2CC2)CCC314 (stereo partly specified)
IC50 ratio (Cavia porcellus [3]): 14.9
IC50 ratio (Cavia porcellus [4]): 6.9
IC50 ratio (Cavia porcellus [6]): 1.4
IC50 ratio (Cavia porcellus [14]): 1.5
IC50 ratio (Cavia porcellus [7]): 1.9
IC50 ratio (Mus musculus [8]): 1.8
IC50 ratio (Mus musculus [9]): 6.9
IC50 ratio (Mus musculus [10]): 13.8
IC50 ratio (Mus musculus [11]): 120
IC30 (Mus musculus [12]): 100 nM
max inhibition (Mus musculus [13]): 43%

O=C(CI)N[C@@H]1CCC2(O)C3Cc4ccc(O)c5c4C2(CCN3CC2CC2)[C@H]1O5 (stereo partly specified)
max inhibition (Cavia porcellus [21]): 55%
IC50 ratio (Cavia porcellus [15]): 0.7
IC50 ratio (Cavia porcellus [3]): 2.1
IC50 ratio (Cavia porcellus [4]): 2.4
IC50 ratio (Cavia porcellus [6]): 1.2
IC50 ratio (Cavia porcellus [14]): 1.2
IC50 ratio (Mus musculus [9]): 1.8
IC50 ratio (Mus musculus [11]): 20
IC50 (Mus musculus [22]): > 1000 nM

C=CC(=O)N[C@H]1CCC2(O)C3Cc4ccc(O)c5c4C2(CCN3CC2CC2)[C@H]1O5 (stereo partly specified)
IC50 ratio (Cavia porcellus [3]): 1.2
IC50 ratio (Cavia porcellus [4]): 1.2
IC50 ratio (Cavia porcellus [6]): 0.8
IC50 ratio (Cavia porcellus [14]): 0.78
IC50 ratio (Cavia porcellus [7]): 1.5

C=CC(=O)N[C@@H]1CCC2(O)C3Cc4ccc(O)c5c4C2(CCN3CC2CC2)[C@H]1O5 (stereo partly specified)
max inhibition (Cavia porcellus [21]): 40%
IC50 ratio (Cavia porcellus [15]): 1.5
IC50 ratio (Cavia porcellus [17]): 2.9
IC50 ratio (Cavia porcellus [3]): 4.2
IC50 ratio (Cavia porcellus [4]): 1.9
IC50 ratio (Cavia porcellus [6]): 1.4
IC50 ratio (Cavia porcellus [14]): 1.1

CCOc1ccc2c(c1)C1(C)CCN(CC3CC3)C(C2=O)C1C (stereo unspecified) [ETHYLKETAZOCINE]
IC50 (Cavia porcellus [23]): 0.973 nM

COC(=O)/C=C\C(=O)N[C@@H]1CC[C@@]2(O)C3Cc4ccc(O)c5c4C2(CCN3CC2CC2)[C@H]1O5 (stereo partly specified)
IC50 ratio (Cavia porcellus [3]): 0.63
IC50 ratio (Cavia porcellus [4]): 1.5
IC50 ratio (Cavia porcellus [6]): 0.6
IC50 ratio (Cavia porcellus [14]): 1
IC50 ratio (Cavia porcellus [7]): 1.1

O=C(CI)N[C@H]1CCC2(O)C3Cc4ccc(O)c5c4C2(CCN3CC2CC2)[C@H]1O5 (stereo partly specified)
IC50 ratio (Cavia porcellus [3]): 1.1
IC50 ratio (Cavia porcellus [4]): 0.97
IC50 ratio (Cavia porcellus [6]): 0.87
IC50 ratio (Cavia porcellus [14]): 1.2
IC50 ratio (Cavia porcellus [7]): 0.49
IC50 ratio (Mus musculus [9]): 1.2
IC50 ratio (Mus musculus [11]): 2.5
IC30 (Mus musculus [12]): 200 nM
max inhibition (Mus musculus [13]): 60%

CCC(=O)N[C@@H]1CCC2(O)C3Cc4ccc(O)c5c4C2(CCN3CC2CC2)[C@H]1O5 (stereo partly specified)
IC50 ratio (Cavia porcellus [3]): 1.5
IC50 ratio (Cavia porcellus [4]): 1.3
IC50 ratio (Cavia porcellus [6]): 0.85
IC50 ratio (Cavia porcellus [14]): 1
IC50 ratio (Cavia porcellus [7]): 0.81

COC(=O)/C=C\C(=O)N[C@H]1CC[C@@]2(O)C3Cc4ccc(O)c5c4C2(CCN3CC2CC2)[C@H]1O5 (stereo partly specified)
IC50 ratio (Cavia porcellus [3]): 1.1
IC50 ratio (Cavia porcellus [4]): 0.95
IC50 ratio (Cavia porcellus [6]): 0.98
IC50 ratio (Cavia porcellus [14]): 0.49
IC50 ratio (Cavia porcellus [7]): 0.8

C=CCN1CC[C@]23c4c5ccc(O)c4O[C@H]2[C@@H](O)C=C[C@H]3[C@H]1C5 [NALORPHINE]
IC50 (Cavia porcellus [23]): 51.3 nM

COC(=O)/C=C/C(=O)N[C@H]1CC[C@@]2(O)[C@H]3Cc4ccc(O)c5c4[C@@]2(CCN3CC2CC2)[C@H]1O5
IC50 ratio (Cavia porcellus [16]): 0.86
IC50 ratio (Cavia porcellus [3]): 0.87
IC50 ratio (Cavia porcellus [4]): 1.2
IC50 ratio (Cavia porcellus [14]): 0.92
IC50 ratio (Cavia porcellus [7]): 7.3
IC50 ratio (Mus musculus [9]): 0.37
IC50 ratio (Mus musculus [11]): 0.52
IC30 (Mus musculus [12]): 80 nM
max inhibition (Mus musculus [13]): 60%
